The structures appear in SMILES notation.

The nature of this data set: Toxicity liver stage against HepG2, at 10uM. The format is cell-based. On the set-up: test concentration 10 uM, cell line HepG2-A16-CD81EGFP. As to conditions: human, HepG2-A16-CD81EGFP cells; read-out: INHIBITION
The method in brief: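 Uninfected HepG2-A16-CD81EGFP cells, 3 × 10^3 per well, 1536-well, plated on prespotted compound at 10 μM final, parasite-free screening media added to match infected plates; puromycin 10 μM positive, DMSO 0.5% negative; run in parallel with 48 h PbLuc assay at 37 °C, 5% CO2; viability by CellTiter-Glo luminescence, normalized to controls.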
For the molecule `OCCC1CCN(c2ccnc3ccsc23)C1` (stereo unspecified), the cytotoxicity at 10 µM was 2.35%.

Regarding `Cc1ccc(C(CNCc2ccncc2)N2CCOCC2)s1` (stereo unspecified), the cytotoxicity at 10 µM is -14.6%.

For `CN(Cc1nc(-c2ccccc2)no1)C(=O)CNS(C)(=O)=O`, the cytotoxicity at 10 µM worked out at 0.0773%.

For `O=C(O)C(c1ccc2c(c1)OCO2)N1CCCCCC1` (stereo unspecified), the cytotoxicity at 10 µM was -0.293%.

Turning to `CN(C)CCN1C(=O)CCCC12CCCN(C(=O)c1ccncc1)C2` (stereo unspecified), the cytotoxicity at 10 µM was -1.31%.

`Cc1ccnc(NC(=O)C2(n3cnnn3)CCCCC2)c1`: the cytotoxicity at 10 µM was -0.0864%.

Turning to `COc1c[nH]c(C(=O)Nc2nc(C(C)(C)C)cs2)cc1=O`, the cytotoxicity at 10 µM was -49.6%.

As to `Cn1cccc1-c1cc(C(=O)N2CCCC2c2cccnc2)[nH]n1` (stereo unspecified), the cytotoxicity at 10 µM is -9.32%.

Consider `Cc1cc(C)c(CNC(=O)N(C)Cc2nnc3n2CCC3)c(=O)[nH]1`, for which the cytotoxicity at 10 µM is -10.5%.

As for `CN(Cc1ccccc1)c1ncccc1CNC(=O)c1ccnn1C`, the cytotoxicity at 10 µM is -1.37%.

With `COc1ccc(-c2cc3nn(CC(=O)NC(C)C)c(=O)n3c(C)n2)cc1`, the cytotoxicity at 10 µM was 1.81%.

On to `O=C1NCC2(CCCN(C(=O)Nc3cccc(-c4cscn4)c3)CC2)O1` (stereo unspecified), for which the cytotoxicity at 10 µM is -4.54%.

In the case of `COc1ccc2c(c1)C(=O)NC1(CC2)CCN(Cc2ccncc2)C1` (stereo unspecified), the cytotoxicity at 10 µM was 3.44%.

As for `CN(C)C(=O)N1CCCn2nc(CNC(=O)CCc3cccs3)cc2C1`, the cytotoxicity at 10 µM was -5.04%.

As to `CC(NC(=O)CCc1cccs1)c1nnc2n1CCCCC2` (stereo unspecified), the cytotoxicity at 10 µM is -7.59%.

For the molecule `Cn1nc(CN2CCCCC2)c2c1CN(Cc1ccoc1)C2`, the cytotoxicity at 10 µM is -0.449%.

Turning to `O=c1[nH]ccc2cc(-c3cc(O)cc(CCC4CCCCN4)c3)ccc12` (stereo unspecified), the cytotoxicity at 10 µM came to 1.81%.

As for `Cc1ccc(-c2ccc(C(=O)NCCC(=O)N(C)C)c(F)c2)cc1`, the cytotoxicity at 10 µM is -0.0916%.

With `CCOCC(O)CN1CCN(C(=O)Cc2ccccc2C)CC1` (stereo unspecified), the cytotoxicity at 10 µM was -3.43%.

On to `CCOCc1ncn2c1CN(S(=O)(=O)c1ccc(OC)cc1)CC2`, for which the cytotoxicity at 10 µM amounted to 0.199%.

Regarding `COCc1n[nH]/c(=N\C(=O)c2c3c(nc4onc(C)c24)CCC3)s1`, the cytotoxicity at 10 µM was -4.41%.

As for `O=C(O)c1ccc(C2CCCN(Cc3ccc(-c4cc[nH]n4)o3)C2)cc1` (stereo unspecified), the cytotoxicity at 10 µM is -2.43%.

Regarding `COC(C)(C)C(=O)N[C@H]1CN(c2nccnc2N(C)C)C[C@@H]1C(C)C`, the cytotoxicity at 10 µM stood at 4.24%.

Take `CC(C)(C)c1coc([C@@H]2COCCN2Cc2ccccc2)n1`: the cytotoxicity at 10 µM amounted to 2.72%.

In the case of `CCc1nc2n(n1)CC(NCc1noc(-c3ccc(C)cc3)n1)CC2` (stereo unspecified), the cytotoxicity at 10 µM was -4.26%.

Regarding `CN(Cc1ccccc1)C1(C(=O)NCC(N)=O)Cc2ccccc2C1`, the cytotoxicity at 10 µM came out at 2.45%.

For the molecule `COCc1cc(NCc2cccnc2Oc2ccc(C)nc2)ncn1`, the cytotoxicity at 10 µM came to 8.12%.

As to `O=C1CC(c2ccc(C(=O)O)cc2)c2ncn(-c3ccccc3Cl)c2N1` (stereo unspecified), the cytotoxicity at 10 µM was found to be 2.03%.

In the case of `O=C(c1ccncc1)N1CC[C@@H]2CN(C3CCOCC3)CCO[C@@H]2C1`, the cytotoxicity at 10 µM is -110%.

In the case of `Cc1nc(NCCc2ccc(Cl)cc2)cc(C(=O)N2CCCCC2)n1`, the cytotoxicity at 10 µM was -23%.

As for `CCN(C)c1ccc(CNS(=O)(=O)C2CCOCC2)cc1F`, the cytotoxicity at 10 µM was 10.3%.

For `CCc1nccn1CCC(=O)N1CC(=O)N(c2ccccc2C)CC1C` (stereo unspecified), the cytotoxicity at 10 µM was -15%.

For the molecule `O=C(CN1CCc2c(ncn2C2CC2)C1)NC1CC1`, the cytotoxicity at 10 µM was 1.01%.

As to `CCn1cnc(NC(=O)NCC2CCS(=O)(=O)CC2)n1`, the cytotoxicity at 10 µM stood at 5.08%.

Regarding `Cc1cccc2nc(CSCC(=O)Nc3nnc(C(C)C)s3)cc(=O)n12`, the cytotoxicity at 10 µM was -3.95%.

With `O=C([C@H]1CC[C@@H]2[C@@H](CCN2Cc2ccc(F)cc2)O1)N1CCCO1`, the cytotoxicity at 10 µM was determined as 3.74%.

Consider `COC(CNC(=O)c1ccoc1)c1cccc(Cl)c1` (stereo unspecified), for which the cytotoxicity at 10 µM was determined as 3.3%.

Turning to `CCOCC(=O)NCc1cc(C2CC2)n(C2CCCC2)n1`, the cytotoxicity at 10 µM was -0.165%.

For the molecule `CC(NC(=O)NCCNc1cnccn1)c1cccs1` (stereo unspecified), the cytotoxicity at 10 µM is -3.79%.

Consider `CCn1nc(C)c(CCNC(=O)C2CCCN(C(C)=O)C2)c1C` (stereo unspecified), for which the cytotoxicity at 10 µM was -20.8%.

As to `CC(C)C(Sc1nncn1C1CC1)C(=O)NCc1cccnc1` (stereo unspecified), the cytotoxicity at 10 µM is -6.86%.

Turning to `Cn1c(C2CCCN2C(=O)CN2CSCC2=O)nc2ccccc21` (stereo unspecified), the cytotoxicity at 10 µM stood at 7.81%.

Turning to `CCc1nnsc1C(=O)NC1CCN(c2ccccn2)CC1`, the cytotoxicity at 10 µM is -2.49%.

As to `CC(C)(C)c1n[nH]c(C2CN(C(=O)c3cc(Cl)c[nH]3)CCO2)n1` (stereo unspecified), the cytotoxicity at 10 µM was -10.6%.

Turning to `COc1ccc(OC)c(CCNC(=O)NC(C)Cn2ccnc2)c1` (stereo unspecified), the cytotoxicity at 10 µM is -1.06%.

Regarding `O=C(c1cc2cc(F)ccc2[nH]1)N1CCCCC1Cn1cccn1` (stereo unspecified), the cytotoxicity at 10 µM is -8.91%.

`Cn1c(-c2ccc(F)cc2)cn2cc(C(=O)N3CCC(N)C3)nc2c1=O` (stereo unspecified): the cytotoxicity at 10 µM came out at 4.43%.

On to `O=S(=O)(c1ccccc1)N1C2CCC(O)(CC2)C1CN1CCOCC1` (stereo unspecified), for which the cytotoxicity at 10 µM was -4.65%.

As for `Cc1cc(Br)ccc1NCc1ccc(C(=O)N(C)C)[nH]1`, the cytotoxicity at 10 µM was found to be 5.68%.

With `COc1ccc(CNC(C)Cn2cccn2)cc1F` (stereo unspecified), the cytotoxicity at 10 µM is -0.544%.

Consider `CCOc1ncnc2c1CCN(S(=O)(=O)C1CC1)CC2`, for which the cytotoxicity at 10 µM is 3.42%.

Take `CN1C(=O)C2(CCN(S(=O)(=O)C3CC3)CC2)c2ccccc21`: the cytotoxicity at 10 µM was -5.27%.

Take `CC(C)CNC(=O)N1CCC2(CCCO2)C1` (stereo unspecified): the cytotoxicity at 10 µM was determined as 12.9%.

As to `CC(C)c1n[nH]c(C2CN(CCCS(C)(=O)=O)CCO2)n1` (stereo unspecified), the cytotoxicity at 10 µM was -11.9%.

On to `COc1cc(-c2cc(-c3ccn(C)c3)nc(N)c2C#N)cc(OC)c1O`, for which the cytotoxicity at 10 µM was -7.77%.

Turning to `CC(=O)N1CCCn2nc(CNS(=O)(=O)c3cc(C)cs3)cc2C1`, the cytotoxicity at 10 µM is -9.58%.

For `CC(C)N(Cc1cccnc1)C(=O)CCSc1ccc(C#N)cc1`, the cytotoxicity at 10 µM came to 27.1%.

In the case of `Cc1nc(Nc2nncs2)cc(C2CCCN2)n1` (stereo unspecified), the cytotoxicity at 10 µM is -1.03%.

As for `Cc1c(CN2CC[C@@H](N3CCC(O)CC3)[C@H](O)C2)[nH]c2ccc(F)cc12`, the cytotoxicity at 10 µM came out at 4.07%.

`Cc1noc2nc(C3CC3)c(Cl)c(C(=O)O)c12`: the cytotoxicity at 10 µM was -1.25%.

In the case of `CCn1cc2c(n1)CN(CC1CC1)CC2COCC1CC1` (stereo unspecified), the cytotoxicity at 10 µM was -1.26%.

Turning to `CSCC(=O)N1CCOC(c2nc(C)n[nH]2)C1` (stereo unspecified), the cytotoxicity at 10 µM was 0.986%.

In the case of `Cc1cc(CN2CCN(C(=O)NCc3ccco3)CC2)no1`, the cytotoxicity at 10 µM was -14.8%.

For `Cc1cccc(CN2CC3C[C@]3(NC(=O)c3cccc(F)c3)C2)n1` (stereo partly specified), the cytotoxicity at 10 µM is -151%.

For the molecule `Cc1noc(C)c1CN(C)CCC(=O)N1CCc2sccc2C1`, the cytotoxicity at 10 µM was 0.265%.

As to `Cc1nn(C)cc1CN1CCCC1c1cccc(Nc2nccs2)n1` (stereo unspecified), the cytotoxicity at 10 µM amounted to 4.25%.

`O=S(=O)(c1ccc2c(c1)CCC2)N1CCCC(Cn2cncn2)C1` (stereo unspecified): the cytotoxicity at 10 µM stood at 4.19%.

Regarding `CC(C)CC(=O)N1CCc2nc(N3CCOCC3)nc(NC(C)C)c2C1`, the cytotoxicity at 10 µM was 2.86%.

As for `Cc1noc(C)c1-c1nc(C2CCCNC2)ccc1CO` (stereo unspecified), the cytotoxicity at 10 µM is -21.3%.

Take `O=C(C1CCS(=O)(=O)CC1)N1CCC(Cc2ccc(F)cc2)CC1`: the cytotoxicity at 10 µM was -41.9%.

Turning to `O=C1CN(S(=O)(=O)c2ccc(F)cc2)CC(O)CN1CC1CC1` (stereo unspecified), the cytotoxicity at 10 µM was 0.227%.

As to `CC(C)CS(=O)(=O)CCNC(=O)Nc1cccc2ncccc12`, the cytotoxicity at 10 µM was -11%.

As for `CCS(=O)(=O)N1CCN(C(=O)NC(C)C)CC2(CNC(=O)C2)C1` (stereo unspecified), the cytotoxicity at 10 µM was -0.82%.

As to `CN1CCCCC[C@@H]2[C@@H]1[C@H](c1ccccc1)CN2C(=O)c1ccccn1`, the cytotoxicity at 10 µM is -24.5%.

As for `CC(=O)N[C@@H]1CN(C(=O)c2csc(C(C)C)n2)C[C@H]1C(C)C`, the cytotoxicity at 10 µM is -6.71%.

As for `O=C([C@H]1CCCO1)N1CCC2(CCCN(CCOc3ccccc3)C2)C1` (stereo partly specified), the cytotoxicity at 10 µM was -3.25%.

As for `CC(C)N(C)C(=O)C1CCC2(CCNCC2)O1` (stereo unspecified), the cytotoxicity at 10 µM was -129%.

Turning to `NC(=O)CC1CCCN(c2cncc(OCc3ccccc3)n2)C1` (stereo unspecified), the cytotoxicity at 10 µM was determined as 17.7%.

Regarding `Cc1cc(C)n(CC2CN(Cc3ccccn3)CCO2)n1` (stereo unspecified), the cytotoxicity at 10 µM is -3.89%.

As to `CCn1cc2c(n1)CN(S(=O)(=O)c1cccnc1)CC2COC` (stereo unspecified), the cytotoxicity at 10 µM is 5.74%.

Turning to `COc1ccc(N2CCC(N(C)C(=O)Nc3ccncc3)CC2)cc1`, the cytotoxicity at 10 µM was 3.12%.

As to `CC(C)(C(=O)N1CCCC(OCc2cccnc2)C1)n1cccc1` (stereo unspecified), the cytotoxicity at 10 µM is -4.06%.

As for `OC(CN1CCCCCCC1)c1ccc(OC(F)(F)F)cc1` (stereo unspecified), the cytotoxicity at 10 µM is -11.2%.

Turning to `Cc1nn(C)c(N(C)C)c1CNC1CCOc2ccccc21` (stereo unspecified), the cytotoxicity at 10 µM is -9.66%.

With `Cc1cc(C)n(CC2CN(CC(=O)NC3CCCC3)CCO2)n1` (stereo unspecified), the cytotoxicity at 10 µM was -4.41%.

Take `CNC(=O)c1cccnc1NCCOc1ccc(CC#N)cc1`: the cytotoxicity at 10 µM was -1.53%.

`Cc1ccc(S(=O)(=O)NC[C@H]2OC[C@@H](NCc3ccccc3)[C@@H]2O)cc1`: the cytotoxicity at 10 µM was -1.73%.

As for `CC(=O)N1CC(c2ccnc(Nc3nccs3)n2)C1`, the cytotoxicity at 10 µM is 3.23%.

Consider `CCC(O)CN1CCN(C(=O)c2cc(Cl)cc3cccnc23)CC1` (stereo unspecified), for which the cytotoxicity at 10 µM was -13.7%.

For `COc1ccc2c(=O)n(CC3CC3)ccc2c1OC`, the cytotoxicity at 10 µM is 12.8%.

With `Cc1noc(CCNC(=O)NCc2ccc(OC3CCCC3)cc2)n1`, the cytotoxicity at 10 µM was determined as 13.2%.

Turning to `COc1ccc(Oc2ncccc2C(F)(F)F)cc1CN1CCCC1`, the cytotoxicity at 10 µM was determined as 4.22%.

For the molecule `CN1CCN(CC2CCN(C(=O)CCC3CCCCC3)CC2)CC1`, the cytotoxicity at 10 µM was -3.68%.

For the molecule `CC[C@H]1CN2CC[C@H]1C[C@@H]2CNC(=O)Nc1cccc(C(F)(F)F)c1`, the cytotoxicity at 10 µM turned out to be 0.676%.

For the molecule `COc1ncccc1C(=O)N1CCCC1c1nc(-c2ccccc2)no1` (stereo unspecified), the cytotoxicity at 10 µM is 1.75%.

Consider `COc1ccc(CNC(=O)CCN2C[C@@H](C)[C@](O)(C3CC3)C2)cc1`, for which the cytotoxicity at 10 µM was -12.5%.

For the origin of these results see ChEMBL document CHEMBL4513216, “Probing the Open Global Health Chemical Diversity Library for Multistage-Active Starting Points for Next-Generation Antimalarials” (ACS Infect Dis, 2020).
